Screening data (PubChem BioAssay)
Compounds with a hit are over-represented: about 1.9% of the library has one in this group of screens.
ADAM17 inh: ADAM17 inhibition, QFRET primary screen | P78536 | recombinant ADAM17, EDANS/DABCYL FRET peptide cleavage | 370,000 compounds, 0.83% hits | inhibition, % at 6.95 µM | AID 720648;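 active means inhibition above the mean of compounds lying between control limits plus 3 SD, set per campaign, cut at about 8.5% in these data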
Target sequence (P78536 215-824 limits assumed): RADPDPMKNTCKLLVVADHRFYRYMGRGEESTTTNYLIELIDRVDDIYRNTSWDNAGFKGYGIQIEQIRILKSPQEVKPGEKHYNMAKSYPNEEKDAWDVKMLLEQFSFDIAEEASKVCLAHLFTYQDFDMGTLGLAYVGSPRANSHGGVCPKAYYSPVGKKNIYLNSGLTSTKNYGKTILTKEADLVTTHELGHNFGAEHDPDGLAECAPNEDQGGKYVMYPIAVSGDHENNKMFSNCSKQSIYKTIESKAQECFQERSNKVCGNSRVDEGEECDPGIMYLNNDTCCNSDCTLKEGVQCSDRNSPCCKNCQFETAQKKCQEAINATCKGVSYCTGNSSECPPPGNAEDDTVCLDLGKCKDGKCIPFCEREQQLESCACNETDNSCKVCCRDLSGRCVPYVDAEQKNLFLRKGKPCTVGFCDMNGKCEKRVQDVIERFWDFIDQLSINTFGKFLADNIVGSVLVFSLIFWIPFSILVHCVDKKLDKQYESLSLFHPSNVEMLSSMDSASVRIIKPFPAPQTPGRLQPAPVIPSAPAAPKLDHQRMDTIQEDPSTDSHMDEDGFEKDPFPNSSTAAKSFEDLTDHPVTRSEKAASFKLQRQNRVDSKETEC
SENP1 inh: blocks the human SENP1 SUMO protease catalytic domain; Q9P0U3; recombinant SENP1 catalytic domain, CyPet-SUMO1-YPet FRET cleavage; inhibition, % at 10 µM; 360,000 compounds, 0.21% hits;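 active means inhibition at least 30% at 10 µM, raw YFP signal under a set limit, fluorescence ratio 0.5 to 1.5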
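System: Recombinant human SENP1 catalytic domain, His6-tagged | Incubation: Enzyme reaction for 50 min at room temperature, dark | Medium: Tris pH 8 with BME, BSA, NP40 and catalase | Also added: 25 nM SUMO1 FRET substrate | Compound: 10 µM single point, 0.5% DMSO | Measured by: FRET fluorescence in CFP and YFP emission channels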
FAS TE block: FAS thioesterase (human) inhibition | inhibition, % at 15 µM | 360,000 compounds, 0.67% hits | P49327 | recombinant FAS-TE, OMFH fluorogenic substrate, fluorescence endpoint;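 active means compounds whose normalised, plate-corrected inhibition of enzyme fluorescence in the single-dose primary screen is 50% or more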
ADAM10 inh: inhibitors of human ADAM10; 370,000 compounds, 0.62% hits; O14672; inhibition, % at 7 µM; AID 720582; recombinant ADAM10, EDANS/DABCYL FRET peptide cleavage, 3 h;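 active means inhibition above a per-campaign cutoff equal to the mean of compounds falling between control-based bounds plus 3 SD, cut at about 20% in these data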
SENP1 inh conf: SENP1 (human) inhibition, single concentration confirmation; shares compounds with SENP1 inh; recombinant SENP1, CyPet-SUMO1-YPet FRET cleavage; inhibition, % at 10 µM; 520 compounds, 34% hits; in the data active means inhibition mostly above about 35%, no sharp cut-off; inactive means mostly below about 32%
SENP1 kinetic: SENP1 (human) inhibition, kinetic confirmation; recombinant SENP1, CyPet-SUMO1-YPet FRET kinetic cleavage; shares compounds with SENP1 inh; 520 compounds, 26% hits; inhibition, % at 10 µM; in the data active means inhibition mostly above about 32%, no sharp cut-off; inactive means mostly below about 29%
Numbers stand for hits; n = inactive; x = no result shown; ! = not active in a repeat.

SMILES	ADAM17 inh	SENP1 inh	FAS TE block	ADAM10 inh	SENP1 inh conf	SENP1 kinetic
CCOC(=O)c1c2c3c(c(Cl)ccc3[nH]c1=O)C(=O)c1ccccc1-2	n	57	n	n	40	n
CCOC(=O)Cn1cc(CN2CCS(=O)(=O)N(Cc3ccc(Cl)cc3)C(C(=O)OC)C2)nn1 (configuration not stated)	n	x	x	n	x	x
COCCCNC(=O)[C@@H](Cc1ccccc1)NC(=O)[C@H]1O[C@@H](n2ccc(=O)[nH]c2=O)[C@H](O)[C@@H]1O	n	x	x	n	x	x
C/C(=N\NC(=O)c1ccc(O)cc1)c1ccc2c(c1)Nc1ccccc1S2	n	70	n	n	86	56
COc1c(O)cccc1[C@H](O)C1CCN(CCc2ccc(F)cc2)CC1	n	30	n	n	n	n
CCOC(=O)C1CCCN(C2=NC(=O)/C(=C/c3ccc(O)c(OC)c3)S2)C1 (configuration not stated)	n	69	n	n	110	66
CC1=Nc2ccccc2N=C(N)C1c1ccccc1 (configuration not stated)	n	36	n	n	n	n
CCOc1ccc(NC(=O)c2ccc(Br)o2)c([N+](=O)[O-])c1	n	32	n	n	n	n
COc1ccc(C2C(C(C)=O)=C(C)N=c3s/c(=C\c4ccco4)c(=O)n32)c(OC)c1 (configuration not stated)	n	37	n	n	41	32
CCCCNC(=O)NS(=O)(=O)c1ccc(NC(=O)CSc2nnc(-c3cccs3)n2-c2ccc(OC)cc2)cc1	n	x	x	n	x	x
CC(C)(C)C(=O)OC12CCCN(C1)/C(=C/c1ccc(C#N)cc1)C2 (configuration not stated)	n	x	x	n	x	x
O=C(Nc1cc2c(cc1Cl)-c1ccc([N+](=O)[O-])cc1C2=NO)C(F)(F)F	x	85	n	x	57	36
Cc1ccc(C(CC(=O)c2ccc(Cl)cc2)C(=O)O)cc1 (configuration not stated)	n	n	n	n	x	x
Cc1cc(NS(=O)(=O)C2CCN(C(=O)Cc3ccc(Cl)c(Cl)c3)CC2)no1	n	x	x	n	x	x
COc1cc(NC(=O)C2CCCN(S(=O)(=O)c3cccs3)C2)cc(OC)c1 (configuration not stated)	n	x	x	n	x	x
COc1cc(/C=C2\SC(=S)N(N3CCOCC3)C2=O)ccc1O	n	53	n	n	n	n
COc1ccc(S(=O)(=O)N2CCOCC2)cc1NC(=O)CO/N=C/c1ccccc1OC(F)F	n	n	n	n	x	x
Cc1ccc2nc3sc(C(=O)NCc4ccco4)c(N)c3cc2c1	n	34	n	n	110	71
Cc1ccc2c(c1)C(=C(C#N)C#N)CCN2	n	36	n	n	52	33
N#C/C(C(=O)NCCc1ccccc1)=C1/N=C(NC(=O)c2cccs2)c2ccccc21	n	36	n	n	n	n
CCOc1cccc(C(=O)Nc2nc(-c3ccc(S(=O)(=O)N4CCOCC4)cc3)cs2)c1	n	n	n	n	x	x
Cc1c(/C=N/NC(=O)CNc2ccccc2)c2ccccn2c1C(=O)c1ccc(Cl)cc1	n	31	n	n	n	n
COc1ccc(N2CCN(C(=O)c3ccc4c(c3)NC(=O)C(CSCc3ccccc3F)N4)CC2)cc1 (configuration not stated)	n	33	n	n	n	n
O=[N+]([O-])c1cccc(/C=C/c2nc(C=Nc3ccccc3)c(O)o2)c1	n	33	n	n	n	n
COc1cccc(NC(=O)CN(c2ccc([N+](=O)[O-])cc2)S(=O)(=O)c2ccccc2)c1	n	n	n	n	x	x
SMILES	ADAM17 inh	SENP1 inh	FAS TE block	ADAM10 inh	SENP1 inh conf	SENP1 kinetic
CCC(=Nc1ccc(N)cc1)C1=C(O)C(C(=O)OC)C(C)(C)CC1=O (configuration not stated)	n	54	n	n	n	n
C=CCNC(=O)c1cccc2c1C(=O)c1ccc(N3CCOCC3)cc1S2(=O)=O	n	80	n	n	61	45
Cc1ccc([C@@H]2C[C@H]3[C@@H](CN2S(=O)(=O)c2ccc(C)cc2)C(=O)C[C@@H](c2ccccc2)N3S(=O)(=O)c2ccc(C)cc2)cc1	n	n	n	n	x	x
CC1Nc2ccc(C(=O)NC3CCCCC3)cc2NC1=O (configuration not stated)	n	41	n	n	n	n
N#CCC[C@@H]1CC[C@]2(CCCN(C(=O)c3ccco3)C2)O1	n	x	x	n	x	x
Cc1ccccc1NC(=O)c1cccc(C(=O)Nc2ccccc2C)n1	n	38	n	n	n	n
CC(=O)N(c1ccc2oc(=O)sc2c1)S(=O)(=O)c1ccccc1	n	n	n	n	x	x
CC(C)CSc1nnc(-c2ccco2)n1C	n	x	x	n	x	x
COC(=O)[C@]12C[C@H](CC(=O)NCCCCc3ccccc3)C(=O)N(Cc3ccc(Cl)cc3Cl)C1=C[C@H](COCc1ccccc1)O[C@@H]2C	n	x	x	n	x	x
CC(=NNc1ccc([N+](=O)[O-])cn1)c1ccc(N)cc1	n	41	n	n	n	n
Cn1c(=O)c2[nH]c(-c3ccccc3)c(O)c2n(C)c1=O	n	60	n	n	56	54
CN(C)/N=C/c1ccc([N+](=O)[O-])cc1[N+](=O)[O-]	n	n	n	n	x	x
COc1ccc(NC(=O)c2cc(-c3cc(OC)c(OC)c(OC)c3)nc3ccccc23)cc1OC	n	n	n	n	x	x
Cc1ccc(S(=O)(=O)Nc2ccc3nc(C)sc3c2)cc1	x	n	n	x	x	x
CCOC(=O)[C@@]12CN(C(=O)OC(C)(C)C)CC=C1N(Cc1ccc(OC)cc1)C(=O)[C@H]2CC(=O)NCCCOC	n	x	x	n	x	x
Cc1cccc(-c2cccc3c4c([nH]c23)[C@@H]2C[C@H](N(C)C(=O)NC3CCCCC3)[C@H]([C@H](C)O)CN2CC4)c1	n	x	x	n	x	x
CN1Cc2c(N)cccc2C(c2ccccc2)C1 (configuration not stated)	n	74!	n	n	67	45
Clc1ccc(-c2ccc(C=Nc3ccc(N4CCOCC4)cc3)o2)c(Cl)c1	n	32	n	n	n	n
COc1cc([C@H]2c3c(cc(OC)c(O)c3OC)C[C@@H](CO)[C@@H]2CO[C@@H]2O[C@H](CO)[C@@H](O)[C@H](O)[C@H]2O)cc(OC)c1O	n	40	n	n	33	n
CCN1C(=O)[C@@H]2[C@@H](c3ccc(-c4ccc(F)cc4)c(OC)c3)N3CCC[C@@]3(C(=O)OC)[C@@H]2C1=O	n	n	n	n	x	x
Cn1c(=O)c2[nH]c(-c3ccccc3Cl)c(O)c2n(C)c1=O	n	32	n	n	n	n
C[C@H](O)[C@@H]1CN2CCc3ccc(N4CCOCC4)cc3[C@@H]2C[C@@H]1N(C)CC1CCCCC1	n	x	x	n	x	x
COC(=O)C1CCN(C(=O)CCn2nnc(-c3cccs3)n2)CC1	n	x	x	n	x	x
Cc1cccc2c1N(C(=O)CN1C(=O)c3ccccc3C1=O)C(C)(C)c1ssc(=S)c1-2	n	n	n	n	x	x
COc1ccc(NC(=O)Nc2cccc3c2O[C@H](CN(C)S(=O)(=O)c2ccc(F)cc2)[C@@H](C)CN([C@H](C)CO)C3=O)cc1	n	n	n	n	x	x
CC(C)c1[nH]nc2c1C(c1ccc3c(c1)OCO3)NC2=O (configuration not stated)	n	x	x	n	x	x
CN(CC(=O)Nc1cccc(F)c1)C(=O)c1ccc(N2CCOCC2)c([N+](=O)[O-])c1	n	n	n	n	x	x
COC(=O)C1=C(C)N(Cc2ccco2)C(=O)/C1=C\c1ccc(N(C)C)cc1	n	46	n	n	n	n
COc1ccc(NC(=O)c2c[nH]n3c(=O)cc(C4CCN(C(=O)OC(C)(C)C)CC4)nc23)cc1Cl	n	n	n	n	x	x
Cn1c(=O)oc2cc(S(=O)(=O)N3CCN(c4ccc(F)cc4)CC3)ccc21	n	37	n	n	n	n
